{
  "source": "ChEMBL document CHEMBL5653631",
  "about": "“A Potent and Selective ULK1 Inhibitor Suppresses Autophagy and Sensitizes Cancer Cells to Nutrient Stress” (iScience, 2018)",
  "key": {"[1]": {"biological_target": "cAMP-dependent protein kinase catalytic subunit alpha (Homo sapiens) (UniProt P17612)", "experiment": "Inhibition of human recombinant PKACalpha at 40 nM in presence of ATP by radiometric assay relative to control"}, "[2]": {"biological_target": "5'-AMP-activated protein kinase catalytic subunit alpha-2 (Homo sapiens) (UniProt P54646)", "experiment": "Inhibition of human recombinant AMPKa2 at 40 nM in presence of ATP by radiometric assay relative to control", "in_short": "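Panel of 327 recombinant human kinases, each assayed in vitro by radiometric activity assay in duplicate at a single inhibitor concentration per compound, chosen with reference to its ULK1 inhibition. Activity remaining was expressed as percent of vehicle control, and percent inhibition was calculated as 100 minus percent activity remaining.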"}, "[3]": {"biological_target": "Tau-tubulin kinase 1 (Homo sapiens) (UniProt Q5TCY1)", "sequence (Q5TCY1 whole entry)": "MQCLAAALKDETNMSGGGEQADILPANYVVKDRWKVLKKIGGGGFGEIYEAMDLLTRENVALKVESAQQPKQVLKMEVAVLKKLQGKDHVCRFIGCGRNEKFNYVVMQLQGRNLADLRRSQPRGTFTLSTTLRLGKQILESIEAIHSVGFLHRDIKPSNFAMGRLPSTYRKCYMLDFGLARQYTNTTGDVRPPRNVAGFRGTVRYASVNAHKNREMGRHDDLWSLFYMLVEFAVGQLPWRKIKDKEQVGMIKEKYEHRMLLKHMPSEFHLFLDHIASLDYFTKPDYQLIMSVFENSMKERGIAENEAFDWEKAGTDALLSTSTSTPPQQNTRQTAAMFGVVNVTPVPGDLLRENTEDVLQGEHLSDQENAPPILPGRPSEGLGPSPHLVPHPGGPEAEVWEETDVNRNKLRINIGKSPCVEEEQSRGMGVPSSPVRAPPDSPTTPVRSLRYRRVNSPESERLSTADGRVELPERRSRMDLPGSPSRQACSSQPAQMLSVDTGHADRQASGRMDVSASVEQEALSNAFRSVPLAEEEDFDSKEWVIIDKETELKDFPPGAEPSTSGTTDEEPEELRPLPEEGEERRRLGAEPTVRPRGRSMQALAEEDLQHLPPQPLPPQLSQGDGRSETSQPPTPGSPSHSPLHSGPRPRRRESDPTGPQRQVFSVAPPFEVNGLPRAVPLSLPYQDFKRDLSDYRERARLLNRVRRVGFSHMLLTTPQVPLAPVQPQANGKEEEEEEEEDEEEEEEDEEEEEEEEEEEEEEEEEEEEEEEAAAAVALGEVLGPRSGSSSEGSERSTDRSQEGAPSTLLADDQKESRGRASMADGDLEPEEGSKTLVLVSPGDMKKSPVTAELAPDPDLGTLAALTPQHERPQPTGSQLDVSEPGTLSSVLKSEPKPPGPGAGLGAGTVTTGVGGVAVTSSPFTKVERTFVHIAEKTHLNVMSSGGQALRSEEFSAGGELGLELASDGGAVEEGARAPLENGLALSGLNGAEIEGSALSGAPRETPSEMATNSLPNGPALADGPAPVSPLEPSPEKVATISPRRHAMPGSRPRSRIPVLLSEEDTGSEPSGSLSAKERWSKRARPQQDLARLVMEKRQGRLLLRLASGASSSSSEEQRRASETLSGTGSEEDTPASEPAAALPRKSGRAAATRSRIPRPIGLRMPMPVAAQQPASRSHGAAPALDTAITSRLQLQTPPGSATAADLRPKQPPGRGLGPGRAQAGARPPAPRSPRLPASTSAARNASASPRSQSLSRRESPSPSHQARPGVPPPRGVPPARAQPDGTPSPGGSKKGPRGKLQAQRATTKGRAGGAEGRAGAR", "experiment": "Inhibition of human recombinant TTBK1 at 40 nM in presence of ATP by radiometric assay relative to control"}, "[4]": {"biological_target": "Tau-tubulin kinase 2 (Homo sapiens) (UniProt Q6IQ55)", "sequence (Q6IQ55 whole entry)": "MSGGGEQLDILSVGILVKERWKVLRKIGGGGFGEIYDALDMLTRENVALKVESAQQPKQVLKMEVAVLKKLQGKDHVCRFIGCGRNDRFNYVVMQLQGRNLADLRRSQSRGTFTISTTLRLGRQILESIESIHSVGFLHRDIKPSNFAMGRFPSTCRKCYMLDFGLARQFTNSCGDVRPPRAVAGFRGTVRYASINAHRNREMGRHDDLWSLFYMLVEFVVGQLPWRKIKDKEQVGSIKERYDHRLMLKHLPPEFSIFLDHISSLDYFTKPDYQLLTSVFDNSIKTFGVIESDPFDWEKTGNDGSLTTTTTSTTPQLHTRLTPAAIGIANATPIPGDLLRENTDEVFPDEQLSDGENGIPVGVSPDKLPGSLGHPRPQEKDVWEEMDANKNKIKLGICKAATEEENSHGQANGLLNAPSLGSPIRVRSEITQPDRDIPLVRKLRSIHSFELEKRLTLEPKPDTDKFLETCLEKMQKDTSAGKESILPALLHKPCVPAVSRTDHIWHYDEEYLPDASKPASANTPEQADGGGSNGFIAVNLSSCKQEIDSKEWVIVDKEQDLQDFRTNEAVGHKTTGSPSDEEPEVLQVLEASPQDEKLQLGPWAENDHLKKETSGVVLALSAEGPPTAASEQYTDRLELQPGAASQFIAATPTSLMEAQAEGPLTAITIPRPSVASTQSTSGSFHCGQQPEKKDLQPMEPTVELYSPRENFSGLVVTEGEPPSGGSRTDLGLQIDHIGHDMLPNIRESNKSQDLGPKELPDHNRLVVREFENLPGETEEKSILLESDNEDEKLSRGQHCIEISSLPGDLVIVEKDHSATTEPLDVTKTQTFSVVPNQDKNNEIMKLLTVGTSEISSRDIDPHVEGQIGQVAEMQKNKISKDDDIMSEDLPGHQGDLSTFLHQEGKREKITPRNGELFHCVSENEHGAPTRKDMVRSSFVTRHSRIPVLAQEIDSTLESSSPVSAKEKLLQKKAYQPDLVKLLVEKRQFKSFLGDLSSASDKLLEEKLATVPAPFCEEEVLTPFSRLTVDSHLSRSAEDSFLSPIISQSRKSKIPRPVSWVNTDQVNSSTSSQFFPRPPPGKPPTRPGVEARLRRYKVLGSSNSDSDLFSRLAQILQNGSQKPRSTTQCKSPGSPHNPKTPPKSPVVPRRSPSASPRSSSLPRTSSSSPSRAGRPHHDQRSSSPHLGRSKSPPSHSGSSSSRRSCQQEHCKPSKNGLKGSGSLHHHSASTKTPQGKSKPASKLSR", "experiment": "Inhibition of human recombinant TTBK2 at 40 nM related to control ULK1"}, "[5]": {"biological_target": "T1, MAPK/MAK/MRK overlapping kinase (Homo sapiens) (UniProt Q9UQ07)", "T1 sequence (whole entry)": "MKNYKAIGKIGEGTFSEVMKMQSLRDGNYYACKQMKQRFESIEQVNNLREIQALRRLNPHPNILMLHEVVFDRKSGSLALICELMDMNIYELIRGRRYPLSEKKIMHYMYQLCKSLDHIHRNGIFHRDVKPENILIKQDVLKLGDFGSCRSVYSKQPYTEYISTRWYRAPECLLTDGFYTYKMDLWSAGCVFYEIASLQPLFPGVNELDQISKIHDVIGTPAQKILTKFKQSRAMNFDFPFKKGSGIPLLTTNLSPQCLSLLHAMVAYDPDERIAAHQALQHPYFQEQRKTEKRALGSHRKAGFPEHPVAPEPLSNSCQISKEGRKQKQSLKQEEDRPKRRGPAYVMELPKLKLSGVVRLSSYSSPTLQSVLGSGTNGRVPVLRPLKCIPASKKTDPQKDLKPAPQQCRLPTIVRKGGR", "experiment": "Inhibition of human recombinant MOK at 40 nM related to control ULK1"}, "[6]": {"biological_target": "NT-3 growth factor receptor (Homo sapiens) (UniProt Q16288)", "sequence (Q16288 32-839 limits assumed)": "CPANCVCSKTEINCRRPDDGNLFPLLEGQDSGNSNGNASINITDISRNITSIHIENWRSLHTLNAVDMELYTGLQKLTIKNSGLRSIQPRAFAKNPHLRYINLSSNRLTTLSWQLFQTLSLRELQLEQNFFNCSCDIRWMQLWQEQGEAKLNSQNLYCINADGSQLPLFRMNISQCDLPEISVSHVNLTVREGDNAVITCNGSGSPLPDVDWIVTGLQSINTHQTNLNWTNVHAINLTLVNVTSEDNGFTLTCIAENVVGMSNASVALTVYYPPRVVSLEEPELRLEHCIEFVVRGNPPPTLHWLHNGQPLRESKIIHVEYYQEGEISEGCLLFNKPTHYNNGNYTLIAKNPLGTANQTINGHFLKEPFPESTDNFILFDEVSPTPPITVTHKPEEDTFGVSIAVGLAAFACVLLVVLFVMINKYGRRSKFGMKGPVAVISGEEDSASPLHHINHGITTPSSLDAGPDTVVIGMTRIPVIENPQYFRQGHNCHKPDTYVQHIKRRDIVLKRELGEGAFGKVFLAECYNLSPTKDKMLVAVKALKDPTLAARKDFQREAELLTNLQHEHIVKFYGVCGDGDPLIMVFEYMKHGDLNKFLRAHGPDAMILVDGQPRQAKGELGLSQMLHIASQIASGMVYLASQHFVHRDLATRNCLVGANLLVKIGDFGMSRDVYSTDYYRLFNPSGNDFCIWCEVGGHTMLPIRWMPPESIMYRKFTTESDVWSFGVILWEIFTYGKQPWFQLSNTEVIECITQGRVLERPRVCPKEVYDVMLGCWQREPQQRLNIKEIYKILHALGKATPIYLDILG", "experiment": "Inhibition of human recombinant TRKC at 15 nM related to control ULK1"}, "[7]": {"biological_target": "T2, Serine/threonine-protein kinase BRSK1 (Homo sapiens) (UniProt Q8TDC3)", "T2 sequence (whole entry)": "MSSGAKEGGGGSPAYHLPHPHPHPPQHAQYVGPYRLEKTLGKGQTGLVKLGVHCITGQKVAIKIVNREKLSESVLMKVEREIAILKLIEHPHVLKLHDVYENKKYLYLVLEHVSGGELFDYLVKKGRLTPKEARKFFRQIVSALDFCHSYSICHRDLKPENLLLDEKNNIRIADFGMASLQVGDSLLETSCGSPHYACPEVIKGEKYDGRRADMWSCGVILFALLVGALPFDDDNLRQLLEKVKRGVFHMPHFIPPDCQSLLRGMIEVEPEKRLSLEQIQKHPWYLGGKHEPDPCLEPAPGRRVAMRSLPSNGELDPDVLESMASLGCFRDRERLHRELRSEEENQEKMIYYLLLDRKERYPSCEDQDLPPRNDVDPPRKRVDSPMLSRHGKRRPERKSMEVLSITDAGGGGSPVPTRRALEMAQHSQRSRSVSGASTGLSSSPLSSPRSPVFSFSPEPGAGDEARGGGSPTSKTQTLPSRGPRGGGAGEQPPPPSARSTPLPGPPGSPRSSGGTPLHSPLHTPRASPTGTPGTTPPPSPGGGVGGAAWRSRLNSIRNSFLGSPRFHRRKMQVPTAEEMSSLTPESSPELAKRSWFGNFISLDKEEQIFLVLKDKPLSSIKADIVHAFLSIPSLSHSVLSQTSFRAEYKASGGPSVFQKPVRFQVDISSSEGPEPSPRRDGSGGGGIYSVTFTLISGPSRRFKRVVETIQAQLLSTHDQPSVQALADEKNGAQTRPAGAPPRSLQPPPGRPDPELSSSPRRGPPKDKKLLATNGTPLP", "experiment": "Inhibition of human recombinant BRSK1 at 15 nM related to control ULK1"}, "[8]": {"biological_target": "Serine/threonine-protein kinase WNK3 (Homo sapiens) (UniProt Q9BYP7)", "experiment": "Inhibition of human recombinant Wnk3 at 15 nM in presence of ATP by radiometric assay relative to control"}, "[9]": {"biological_target": "T3, Interleukin-1 receptor-associated kinase 4 (Homo sapiens) (UniProt Q9NWZ3)", "T3 sequence (whole entry)": "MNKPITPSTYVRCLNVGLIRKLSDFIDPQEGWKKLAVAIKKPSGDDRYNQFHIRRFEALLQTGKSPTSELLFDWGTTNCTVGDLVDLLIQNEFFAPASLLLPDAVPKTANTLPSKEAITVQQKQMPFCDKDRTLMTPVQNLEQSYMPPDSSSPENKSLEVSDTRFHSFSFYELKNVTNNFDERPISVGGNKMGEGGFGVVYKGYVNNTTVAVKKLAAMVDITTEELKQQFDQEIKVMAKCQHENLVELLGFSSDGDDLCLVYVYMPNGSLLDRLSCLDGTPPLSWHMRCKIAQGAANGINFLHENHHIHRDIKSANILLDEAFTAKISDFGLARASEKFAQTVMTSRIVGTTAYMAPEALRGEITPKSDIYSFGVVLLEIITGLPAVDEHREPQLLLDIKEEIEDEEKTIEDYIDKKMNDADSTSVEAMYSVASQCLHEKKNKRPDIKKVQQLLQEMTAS", "experiment": "Inhibition of human recombinant IRAK4 at 500 nM related to control ULK1"}, "[10]": {"biological_target": "Calcium/calmodulin-dependent protein kinase type 1B (Homo sapiens) (UniProt Q6P2M8)", "sequence (Q6P2M8 whole entry)": "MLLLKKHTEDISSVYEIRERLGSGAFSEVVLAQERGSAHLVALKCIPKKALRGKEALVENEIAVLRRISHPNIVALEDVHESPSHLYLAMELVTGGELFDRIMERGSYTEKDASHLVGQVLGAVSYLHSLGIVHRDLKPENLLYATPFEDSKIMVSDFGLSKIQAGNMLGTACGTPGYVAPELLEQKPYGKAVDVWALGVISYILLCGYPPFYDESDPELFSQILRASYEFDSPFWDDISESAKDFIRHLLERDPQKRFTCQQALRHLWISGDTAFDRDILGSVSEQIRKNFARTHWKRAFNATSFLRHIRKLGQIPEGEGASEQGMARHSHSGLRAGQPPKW", "experiment": "Inhibition of human recombinant CaMK1b at 500 nM related to control ULK1"}, "[11]": {"biological_target": "Ribosomal protein S6 kinase alpha-5 (Homo sapiens) (UniProt O75582)", "experiment": "Inhibition of human recombinant MSK1 at 500 nM related to control ULK1"}, "[12]": {"biological_target": "Dual specificity protein kinase CLK4 (Homo sapiens) (UniProt Q9HAZ1)", "sequence (Q9HAZ1 whole entry, looked up)": "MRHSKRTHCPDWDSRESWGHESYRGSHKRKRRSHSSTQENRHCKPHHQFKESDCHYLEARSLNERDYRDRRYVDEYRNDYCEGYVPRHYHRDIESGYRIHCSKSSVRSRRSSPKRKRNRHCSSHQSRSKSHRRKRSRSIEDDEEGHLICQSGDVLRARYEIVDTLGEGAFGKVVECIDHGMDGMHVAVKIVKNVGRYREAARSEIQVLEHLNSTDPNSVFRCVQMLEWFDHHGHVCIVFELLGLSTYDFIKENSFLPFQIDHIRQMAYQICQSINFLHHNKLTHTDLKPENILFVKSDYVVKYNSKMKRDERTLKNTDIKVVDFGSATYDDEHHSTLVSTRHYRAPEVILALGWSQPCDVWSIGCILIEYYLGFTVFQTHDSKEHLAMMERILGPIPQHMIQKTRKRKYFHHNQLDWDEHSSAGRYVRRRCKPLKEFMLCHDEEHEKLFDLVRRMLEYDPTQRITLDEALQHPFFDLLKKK", "experiment": "Inhibition of human recombinant CLK4 at 500 nM related to control ULK1"}, "[13]": {"biological_target": "Ribosomal protein S6 kinase alpha-1 (Homo sapiens) (UniProt Q15418)", "sequence (Q15418 whole entry)": "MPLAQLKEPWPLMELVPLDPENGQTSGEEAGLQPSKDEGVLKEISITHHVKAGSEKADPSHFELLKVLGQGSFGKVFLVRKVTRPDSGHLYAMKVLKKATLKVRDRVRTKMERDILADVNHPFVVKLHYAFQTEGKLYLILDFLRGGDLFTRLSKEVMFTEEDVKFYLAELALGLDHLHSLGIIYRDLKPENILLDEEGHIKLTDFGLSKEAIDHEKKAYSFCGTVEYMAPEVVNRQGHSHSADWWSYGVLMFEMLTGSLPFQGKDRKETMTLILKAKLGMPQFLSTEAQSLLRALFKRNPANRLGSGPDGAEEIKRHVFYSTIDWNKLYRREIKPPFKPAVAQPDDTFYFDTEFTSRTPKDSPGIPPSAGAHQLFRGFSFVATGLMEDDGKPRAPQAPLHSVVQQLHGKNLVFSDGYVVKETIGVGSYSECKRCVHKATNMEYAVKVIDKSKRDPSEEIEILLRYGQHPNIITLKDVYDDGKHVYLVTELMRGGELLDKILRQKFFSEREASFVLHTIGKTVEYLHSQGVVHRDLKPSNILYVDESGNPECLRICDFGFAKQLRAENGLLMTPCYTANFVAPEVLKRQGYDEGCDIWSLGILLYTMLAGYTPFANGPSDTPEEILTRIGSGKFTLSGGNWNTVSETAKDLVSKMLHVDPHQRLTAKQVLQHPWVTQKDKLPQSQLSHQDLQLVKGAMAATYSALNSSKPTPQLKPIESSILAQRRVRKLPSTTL", "experiment": "Inhibition of human recombinant RSK1 at 500 nM related to control ULK1"}, "[14]": {"biological_target": "Homeodomain-interacting protein kinase 1 (Homo sapiens) (UniProt Q86Z02)", "experiment": "Inhibition of human recombinant HIPK1 at 500 nM related to control ULK1"}, "[15]": {"biological_target": "Insulin receptor-related protein (Homo sapiens) (UniProt P14616)", "experiment": "Inhibition of human recombinant IRR at 500 nM in presence of ATP by radiometric assay relative to control"}},
  "data": [
    {"smiles": "O=C(N[C@@H](C1CC1)C(F)(F)F)c1cc(-c2cnn3cc(-c4ccc(F)cc4)cnc23)cs1", "values": [
      {"measurement": "inhibition", "setting": "[1]", "value": 0, "unit": "%"},
      {"measurement": "inhibition", "setting": "[2]", "value": 7, "unit": "%"},
      {"measurement": "inhibition", "setting": "[3]", "value": 0, "unit": "%"},
      {"measurement": "fold change (FC)", "setting": "[4]", "value": 0},
      {"measurement": "fold change (FC)", "setting": "[5]", "value": 0}
    ]},
    {"smiles": "CC(C)[C@H](NC(=O)c1cc(-c2cnn3cc(-c4ccc(OCCN5CCCCC5)cc4)cnc23)cs1)C(F)(F)F", "values": [
      {"measurement": "fold change (FC)", "setting": "[6]", "value": 0},
      {"measurement": "fold change (FC)", "setting": "[7]", "value": 0.15},
      {"measurement": "inhibition", "setting": "[8]", "value": 0, "unit": "%"}
    ]},
    {"smiles": "CNC(=O)c1ccccc1Oc1nc(Nc2cc(OC)c(OC)c(OC)c2)ncc1Br", "values": [
      {"measurement": "fold change (FC)", "setting": "[9]", "value": 0.08},
      {"measurement": "fold change (FC)", "setting": "[10]", "value": 0},
      {"measurement": "fold change (FC)", "setting": "[11]", "value": 0.15},
      {"measurement": "fold change (FC)", "setting": "[12]", "value": 0.11},
      {"measurement": "fold change (FC)", "setting": "[13]", "value": 0.26},
      {"measurement": "fold change (FC)", "setting": "[14]", "value": 0.04},
      {"measurement": "inhibition", "setting": "[15]", "value": 9, "unit": "%"}
    ]}
  ]
}
